Results from ChEMBL document CHEMBL1149311, “Synthesis and antitumor activity of methyltriazene prodrugs simultaneously releasing DNA-methylating agents and the antiresistance drug O(6)-benzylguanine” (J Med Chem, 2004).

Assays:
[1] = Half life of hydrolysis in deuterated phosphate buffer at pD 7.8; details: pH 7.8
MCF7 [2] = test: Antitumor activity against human MCF7 cells at 100 uM relative to control; type: functional
In short: (§1)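 NCI three-cell-line one-dose primary anticancer prescreen at 100 µM. Growth is expressed as % of untreated control cells, with the control taken as 100%.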

NCI-H460 [3] = test: Antitumor activity against human NCI-H460 cells at 100 uM relative to control; type: functional; in short: as §1
SF-268 [4] = test: Antitumor activity against human SF268 cells at 100 uM relative to control; type: functional; in short: as §1
NCI [5] = test: Antitumor activity against human NCI prostate cancer cell line panel; type: functional, cell-based
In short: (§2)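 Tested in the NCI in vitro disease-oriented human tumor cell screen. The endpoints are IC50 (molar concentration giving 50% growth inhibition), TGI (total growth inhibition) and LC50 (50% net cell death). The maximal concentration tested was 100 μM. Subpanel values are means of several individual cell lines.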

carcinoma cell line = test: Antitumor activity against human NCI ovarian carcinoma cell line panel; type: functional, cell-based; in short: as §2
NCI [6] = test: Antitumor activity against human NCI breast cancer cell line panel; type: functional, cell-based; in short: as §2
[7] = test system: Non-small cell lung cancer cell line; test: Antitumor activity against human NCI non-small cell lung cancer cell line panel; type: functional, cell-based; in short: as §2
NCI [8] = test: Antitumor activity against NCI human melanoma cell line panel; type: functional, cell-based; in short: as §2
NCI [9] = test: Antitumor activity against human NCI renal cancer cell line panel; type: functional, cell-based; in short: as §2
NCI [10] = test: Antitumor activity against human NCI colon cancer cell line panel; type: functional, cell-based; in short: as §2
NCI [11] = test: Antitumor activity against human NCI leukemia cell line panel; type: functional, cell-based; in short: as §2
NCI [12] = test: Antitumor activity against human NCI CNS cancer cell line panel; type: functional, cell-based; in short: as §2
SF-268 [13] = test: Antitumor activity against human SF268 cells at 50 uM relative to control; type: functional
In short: (§3)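 Tested in the NCI three-cell-line one-dose primary anticancer prescreen. The read-out is growth as % of untreated control cells (100%) at 50 μM.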

NCI-H460 [14] = test: Antitumor activity against human NCI-H460 cells at 50 uM relative to control; type: functional; in short: as §3
MCF7 [15] = test: Antitumor activity against human MCF7 cells at 50 uM relative to control; type: functional; in short: as §3

**Q.** For `CN(/N=N/c1nc(OCc2ccccc2)c2nc[nH]c2n1)C(=O)c1cccnc1`, which half-life ([1]; deuterated phosphate buffer) is on record?
**A.** 530 min

**Q.** With `CN(/N=N/c1nc(OCc2ccccc2)c2nc[nH]c2n1)C(=O)Oc1ccc(C(N)=O)cc1` as the compound, how does the half-life ([1]; deuterated phosphate buffer) read?
**A.** 385 min

**Q.** What does the source list for `CCOC(=O)N(C)/N=N/c1nc(OCc2ccccc2)c2nc[nH]c2n1`?
**A.** Activity (MCF7 [2]): 103%; half-life ([1]; deuterated phosphate buffer): 3500 min; Activity (NCI-H460 [3]): 90%; Activity (SF-268 [4]): 91%

**Q.** With `CC(=O)Nc1ccc(OC(=O)N(C)/N=N/c2nc(OCc3ccccc3)c3nc[nH]c3n2)cc1` as the compound, how does the half-life ([1]; deuterated phosphate buffer) read?
**A.** 1160 min

**Q.** For `CC(=O)N(C)/N=N/c1nc(OCc2ccccc2)c2nc[nH]c2n1`, which Activity (MCF7 [2]) is on record?
**A.** 99%

**Q.** And the half-life ([1]; deuterated phosphate buffer)?
**A.** 3500 min

**Q.** And the Activity (NCI-H460 [3])?
**A.** 89%

**Q.** What about the Activity (SF-268 [4]) of the same compound?
**A.** 78%

**Q.** For `CN(/N=N/c1nc(OCc2ccccc2)c2nc[nH]c2n1)C(=O)c1ccc([N+](=O)[O-])cc1`, which half-life ([1]; deuterated phosphate buffer) is on record?
**A.** 960 min

**Q.** What does the source list for `CN(/N=N/c1nc(OCc2ccccc2)c2nc[nH]c2n1)C(=O)c1ccccc1`?
**A.** Activity (MCF7 [2]): 107%; half-life ([1]; deuterated phosphate buffer): 2300 min; Activity (NCI-H460 [3]): 93%; Activity (SF-268 [4]): 79%

**Q.** For `Cn1nnc2c(C(N)=O)ncn2c1=O` [TEMOZOLOMIDE], which IC50 (NCI [5]) is on record?
**A.** 100 µM

**Q.** And the IC50 (carcinoma cell line)?
**A.** 91 µM

**Q.** What about the IC50 (NCI [6]) of the same compound?
**A.** 100 µM

**Q.** And the IC50 [7]?
**A.** 100 µM

**Q.** And the IC50 (NCI [8])?
**A.** 98 µM

**Q.** And the half-life ([1]; buffer)?
**A.** 25 min

**Q.** And the IC50 (NCI [9])?
**A.** 98 µM

**Q.** What about the IC50 (NCI [10]) of the same compound?
**A.** 100 µM

**Q.** What about the IC50 (NCI [11]) of the same compound?
**A.** 79 µM

**Q.** What about the TGI (NCI [11]) of the same compound?
**A.** > 100 µM

**Q.** And the CC50 (NCI [11]; read-out: LC50 (the source's name))?
**A.** > 100 µM

**Q.** And the IC50 (NCI [12])?
**A.** 93 µM

**Q.** Which Activity (MCF7 [2]) does the source give for `CN(/N=N/c1nc(OCc2ccccc2)c2nc[nH]c2n1)C(=O)Oc1ccccc1` here?
**A.** 107%

**Q.** What about the half-life ([1]; deuterated phosphate buffer) of the same compound?
**A.** 1150 min

**Q.** And the Activity (NCI-H460 [3])?
**A.** 87%

**Q.** What about the Activity (SF-268 [4]) of the same compound?
**A.** 102%

**Q.** With `CN(/N=N/c1nc(OCc2ccccc2)c2nc[nH]c2n1)C(=O)Oc1ccc(S(N)(=O)=O)cc1` as the compound, how does the half-life ([1]; deuterated phosphate buffer) read?
**A.** 169 min

**Q.** Which Activity (SF-268 [13]) does the source give for `COC(=O)c1ccc(OC(=O)N(C)/N=N/c2nc(OCc3ccccc3)c3nc[nH]c3n2)cc1` here?
**A.** 107%

**Q.** What about the half-life ([1]; deuterated phosphate buffer) of the same compound?
**A.** 147 min

**Q.** What about the Activity (NCI-H460 [14]) of the same compound?
**A.** 53%

**Q.** What about the Activity (MCF7 [15]) of the same compound?
**A.** 116%
